How the values were obtained:
[1] = test system: Mus musculus; experiment: Maximum tolerated dose after intraperitoneal administration in mouse (period of 28 days); assay type: functional
How it was run: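 Healthy, non-tumour-bearing B6D2F1 mice given one acute intraperitoneal dose, three mice per dose group, doses 5, 10, 20, 40, 80, 120 and 160 mg/kg. Survival and body weight followed for 28 days after injection. MTD is the highest single dose causing no deaths over the period.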

[2] = test system: A549; experiment: Concentration required for 50% growth inhibition of human A549 cancer cell lines after 3 days of culture; assay type: functional, cell-based; settings: A549, 72 h
How it was run: (§1)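 MTT overall-growth assay on the five lines. Cells were plated for 24 h at 10 000–40 000 cells/mL, depending on cell type. Nine concentrations from 10^-9 to 10^-5 M in semilog steps were applied for 72 h. Formazan was read at 570 nm against a 630 nm reference, in sextuplicate. IC50 = concentration reducing overall growth by 50% versus untreated control.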

[3] = test system: U373 MG; experiment: Concentration required for 50% growth inhibition of human U373 cancer cell lines after 3 days of culture; assay type: functional, cell-based, U-373MG ATCC; settings: 72 h; how it was run: as §1
[4] = test system: HCT-15; experiment: Concentration required for 50% growth inhibition of human HCT-15 cancer cell lines after 3 days of culture; assay type: functional, cell-based; settings: HCT-15, 72 h; how it was run: as §1
[5] = Concentration required for 50% growth inhibition of human Hs 683 cancer cell lines after 3 days of culture; assay type: functional, cell-based; settings: 72 h; how it was run: as §1
[6] = test system: LoVo; experiment: Concentration required for 50% growth inhibition of human LoVo cancer cell lines after 3 days of culture; assay type: functional, cell-based; settings: 72 h; how it was run: as §1
[7] = target: Sodium/potassium-transporting ATPase subunit alpha-1 (Sus scrofa, UniProt P05024); experiment: In vitro inhibitory activity against porcine Na+/K+-ATPase
How it was run: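 Porcine cerebral cortex Na+/K+-ATPase (3 × 10-3 units), preincubated 30 min at 37 °C in 30 mM Tris-HCl pH 7.4, 5 mM MgCl2 with inhibitor (1 to 50 000 nM). ADP formation coupled via pyruvate kinase/lactate dehydrogenase, excess phosphoenolpyruvate, to NADH oxidation.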

Row | SMILES | MTD [1] [mg/kg] | IC50 [2] [nM] | IC50 [3] [nM] | IC50 [4] [nM] | IC50 [5] [nM] | IC50 [6] [nM] | IC50 [7] [nM]
1 | C[C@@H]1C[C@@]2(NCCS2)C2(O)O[C@@H]3C[C@@]4(CO)[C@@H](CC[C@@H]5[C@@H]4CC[C@]4(C)[C@@H](C6=CC(=O)OC6)CC[C@]54CO)C[C@H]3O[C@@H]2O1 (some centres not stated) | 5 | 4 | 31 | 21 | 3 | 13 | –
2 | Cc1ccc(S(=O)(=O)OC[C@]23C[C@H]4OC5(O)[C@@H](O[C@H](C)C[C@@]56NC(=O)CS6)O[C@@H]4C[C@@H]2CC[C@@H]2[C@@H]3CC[C@]3(C)[C@@H](C4=CC(=O)OC4)CC[C@]23CO)cc1 (some centres not stated) | – | 48 | 326 | 382 | 45 | 89 | –
3 | CC(O)CCC(=O)OC[C@]12C[C@H]3OC4(O)[C@@H](O[C@H](C)C[C@@]45NC(=O)CS5)O[C@@H]3C[C@@H]1CC[C@@H]1[C@@H]2CC[C@]2(C)[C@@H](C3=CC(=O)OC3)CC[C@]12CO (some centres not stated) | >40 | 414 | 1190 | 1500 | 370 | 1560 | –
4 | C[C@@H]1C[C@@]2(N=C(N)CS2)[C@]2(O)O[C@@H]3C[C@@]4(C=O)[C@@H](CC[C@@H]5[C@@H]4CC[C@]4(C)[C@@H](C6=CC(=O)OC6)CC[C@]54O)C[C@H]3O[C@@H]2O1 | 5 | 25 | 40 | 28 | 4 | 10 | 68
5 | C[C@@H]1C[C@@]2(NC(=O)CS2)C2(O)O[C@@H]3C[C@@]4(COC(=O)c5ccccc5)[C@@H](CC[C@@H]5[C@@H]4CC[C@]4(C)[C@@H](C6=CC(=O)OC6)CC[C@]54CO)C[C@H]3O[C@@H]2O1 (some centres not stated) | >40 | 625 | 4170 | 3620 | 778 | 2370 | –
6 | C[C@@H]1C[C@@]2(N[C@H](CC(=O)c3ccccc3)CS2)C2(O)O[C@@H]3C[C@@]4(CO)[C@@H](CC[C@@H]5[C@@H]4CC[C@]4(C)[C@@H](C6=CC(=O)OC6)CC[C@]54CO)C[C@H]3O[C@@H]2O1 (some centres not stated) | 80 | 3 | 34 | 34 | 4 | 18 | –
7 | C[C@@H]1C[C@@]2(N[C@@H](CC(=O)c3ccccc3)CS2)C2(O)O[C@@H]3C[C@@]4(CO)[C@@H](CC[C@@H]5[C@@H]4CC[C@]4(C)[C@@H](C6=CC(=O)OC6)CC[C@]54CO)C[C@H]3O[C@@H]2O1 (some centres not stated) | 80 | 4 | 38 | 44 | 4 | 18 | –
8 | CC(=O)OC[C@]12C[C@H]3OC4(O)[C@@H](O[C@H](C)C[C@@]45N=C(N)CS5)O[C@@H]3C[C@@H]1CC[C@@H]1[C@@H]2CC[C@]2(C)[C@@H](C3=CC(=O)OC3)CC[C@]12CO (some centres not stated) | >40 | 3700 | > 4150 | 4130 | > 1280 | 3540 | 12100
9 | C[C@@H]1C[C@@]2(N[C@H](CC(O)c3ccccc3)CS2)C2(O)O[C@@H]3C[C@@]4(CO)[C@@H](CC[C@@H]5[C@@H]4CC[C@]4(C)[C@@H](C6=CC(=O)OC6)CC[C@]54CO)C[C@H]3O[C@@H]2O1 (some centres not stated) | – | 2 | 28 | 31 | 3 | 19 | –
10 | C[C@@H]1C[C@@]2(N[C@@H](CC(=O)c3ccccc3)CS2)C2(O)O[C@@H]3C[C@@]4(C=O)[C@@H](CC[C@@H]5[C@@H]4CC[C@]4(C)[C@@H](C6=CC(=O)OC6)CC[C@]54CO)C[C@H]3O[C@@H]2O1 (some centres not stated) | 10 | 18 | 84 | 92 | 22 | 100 | –
11 | Cc1ccc(S(=O)(=O)OC[C@]23C[C@H]4OC5(O)[C@@H](O[C@H](C)C[C@@]56N=C(N)CS6)O[C@@H]4C[C@@H]2CC[C@@H]2[C@@H]3CC[C@]3(C)[C@@H](C4=CC(=O)OC4)CC[C@]23CO)cc1 (some centres not stated) | 10 | 2720 | 9960 | 5800 | 1430 | 1060 | –
12 | COC(=O)OC[C@]12C[C@H]3OC4(O)[C@@H](O[C@H](C)C[C@@]45N=C(N)CS5)O[C@@H]3C[C@@H]1CC[C@@H]1[C@@H]2CC[C@]2(C)[C@@H](C3=CC(=O)OC3)CC[C@]12CO (some centres not stated) | >40 | 42 | 320 | 442 | 49 | 245 | –
13 | C[C@@H]1C[C@@]2(N=C(N)CS2)C2(O[Si](C)(C)C)O[C@@H]3C[C@@]4(CO[Si](C)(C)C)[C@@H](CC[C@@H]5[C@@H]4CC[C@]4(C)[C@@H](C6=CC(=O)OC6)CC[C@]54CO[Si](C)(C)C)C[C@H]3O[C@@H]2O1 (some centres not stated) | >160 | > 10000 | > 10000 | > 10000 | > 10000 | > 10000 | > 50000
14 | C[C@@H]1C[C@@]2(NCCS2)[C@]2(O)O[C@@H]3C[C@@]4(C=O)[C@@H](CC[C@@H]5[C@@H]4CC[C@]4(C)[C@@H](C6=CC(=O)OC6)CC[C@]54O)C[C@H]3O[C@@H]2O1 | 1.25 | 5 | 32 | 27 | 4 | 17 | –
15 | CC(=O)OC[C@]12C[C@H]3OC4(O)[C@@H](O[C@H](C)C[C@@]45NC(=O)CS5)O[C@@H]3C[C@@H]1CC[C@@H]1[C@@H]2CC[C@]2(C)[C@@H](C3=CC(=O)OC3)CC[C@]12CO (some centres not stated) | >40 | 1860 | 4600 | 4430 | 2780 | 2770 | –
16 | C[C@@H]1C[C@@]2(N=C(N)CS2)C2(O)O[C@@H]3C[C@@]4(COC(=O)c5ccccc5)[C@@H](CC[C@@H]5[C@@H]4CC[C@]4(C)[C@@H](C6=CC(=O)OC6)CC[C@]54CO)C[C@H]3O[C@@H]2O1 (some centres not stated) | >40 | > 10000 | > 10000 | > 10000 | > 10000 | > 10000 | > 50000
17 | C[C@@H]1C[C@@]2(NC(=O)CS2)C2(O)O[C@@H]3C[C@@]4(COS(C)(=O)=O)[C@@H](CC[C@@H]5[C@@H]4CC[C@]4(C)[C@@H](C6=CC(=O)OC6)CC[C@]54CO)C[C@H]3O[C@@H]2O1 (some centres not stated) | – | 3650 | 7310 | > 10000 | 3420 | 8390 | –
18 | C[C@@H]1C[C@@]2(N=C(N)CS2)C2(O)O[C@@H]3C[C@@]4(COC(=O)CCc5ccccc5)[C@@H](CC[C@@H]5[C@@H]4CC[C@]4(C)[C@@H](C6=CC(=O)OC6)CC[C@]54CO)C[C@H]3O[C@@H]2O1 (some centres not stated) | >40 | 4730 | > 10000 | > 10000 | > 10000 | 4840 | –
19 | C[C@@H]1C[C@@]2(NC(=O)CS2)C2(O)O[C@@H]3C[C@@]4(COC(=O)CCc5ccccc5)[C@@H](CC[C@@H]5[C@@H]4CC[C@]4(C)[C@@H](C6=CC(=O)OC6)CC[C@]54CO)C[C@H]3O[C@@H]2O1 (some centres not stated) | >40 | > 10000 | 4190 | > 10000 | > 10000 | > 10000 | –
20 | C[C@@H]1C[C@@]2(N=C(N)CS2)C2(O)O[C@@H]3C[C@@]4(C=O)[C@@H](CC[C@@H]5[C@@H]4CC[C@]4(C)[C@@H](C6=CC(=O)OC6)CC[C@]54CO)C[C@H]3O[C@@H]2O1 (some centres not stated) | 10 | 9 | 34 | 27 | 4 | 5 | –
21 | C[C@@H]1C[C@@]2(N[C@H](CC(=O)c3ccccc3)CS2)C2(O)O[C@@H]3C[C@@]4(C=O)[C@@H](CC[C@@H]5[C@@H]4CC[C@]4(C)[C@@H](C6=CC(=O)OC6)CC[C@]54CO)C[C@H]3O[C@@H]2O1 (some centres not stated) | 10 | 4 | 41 | 49 | 7 | 33 | –
22 | C[C@@H]1C[C@@]2(NC(=O)CS2)C2(O[Si](C)(C)C)O[C@@H]3C[C@@]4(CO[Si](C)(C)C)[C@@H](CC[C@@H]5[C@@H]4CC[C@]4(C)[C@@H](C6=CC(=O)OC6)CC[C@]54CO[Si](C)(C)C)C[C@H]3O[C@@H]2O1 (some centres not stated) | – | 657 | 3720 | 2690 | 525 | 931 | –
